Results as given in the array DNA melting data of Ke et al. (doi:10.1101/2024.01.08.574731).

How the values were obtained:
[1] = folding enthalpy; higher = less favourable; fluorescence melt of hairpins on a sequencing array, two-state fit; details: sodium 0.088 M
In short: (§1)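 Folding enthalpy and melting temperature come from bootstrapped two-state fits to Cy3 fluorescence of library hairpins carrying annealed Cy3 and quencher oligos on a sequenced MiSeq flow cell. Imaging was done in 50 mM Na-HEPES pH 8.0, 25 mM NaCl, stepping by 2.5 °C up to 60 °C, and signals were normalised to pre-quench Cy3 and to control constructs. Results of four replicates were combined by inverse variance, and fitted temperatures were raised by 9.35 °C to match UV melts.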

[2] = melting temperature; fluorescence melt of hairpins on a sequencing array, two-state fit, raised by 9.35 °C to match UV melts; details: sodium 0.088 M
In short: as §1

Sequence	folding enthalpy [1]	Tm [2]
GCGTCCGGAAACGAACGC ((((.((....)).))))	-42.8 kcal/mol	54.7 °C
GACGGTGGAAACATCGTC ((((.((....)).))))	-43.6 kcal/mol	53.7 °C
GCACTGGAAACAGTGC ((((((....))))))	-38.3 kcal/mol	65.2 °C
GTTTCACGAAAGTGCAAC (((.(((....))).)))	-26.9 kcal/mol	41.1 °C
GCCGATCCGAAAGGAGGC (((..(((....))))))	-36.8 kcal/mol	52.7 °C
GCAAGTCCGAAAGGATGC (((..(((....))))))	-16.1 kcal/mol	37.7 °C
GTAGACCGAAAGGTTAC (((.(((....))))))	-16.7 kcal/mol	38.5 °C
GCGTTTCCGAAAGGACGC (((..(((....))))))	-24.5 kcal/mol	49.7 °C
GAATGTGCGAAAGCATTC (((..(((....))))))	-9.5 kcal/mol	29.3 °C
GACGGGACGAAAGTCGTC (((..(((....))))))	-17.1 kcal/mol	45.8 °C
GTTCCGAAAGGAAC (((((....)))))	-29.5 kcal/mol	66.9 °C
GATCTACAGTTAGATC ((((((....))))))	-29.3 kcal/mol	38.3 °C
TCTCGGAAACGAGA (((((....)))))	-19.6 kcal/mol	47.9 °C
GCGTAATCGAAAGATCGC (((..(((....))))))	-25.1 kcal/mol	45.6 °C
CGTGACCGGAAACGGACG (((..(((....))))))	-15.7 kcal/mol	36.2 °C
GAGGGCCGAAAGGCTCTC (((.(((....))).)))	-30.6 kcal/mol	67 °C
GAGATGGGAAACCATTTC ((.((((....)))).))	-26.8 kcal/mol	35 °C
GTGCAAGGAAACTTGTGC (..((((....))))..)	-22.4 kcal/mol	37.4 °C
GATCTAGGAAACTAGATC (((((((....)))))))	-43.1 kcal/mol	51.9 °C
GATCCTATAAGGATC ((((((...))))))	-37.8 kcal/mol	55.2 °C
GATCTTGACAAAGATC ((((((....))))))	-44 kcal/mol	52.7 °C
GCAATCGCGAAAGCGTGC (((..(((....))))))	-12.5 kcal/mol	44 °C
GAATGCCGAAAGGCTTC (((.(((....))))))	-13.2 kcal/mol	43.6 °C

Sequence	folding enthalpy [1]	Tm [2]
GCATGCGAAAGCATCTGC ((((((....)))..)))	-13.4 kcal/mol	47 °C
GCGCCTCGAAAGAGCGC (((.(((....))))))	-35.9 kcal/mol	67.4 °C
GACCCCGAAAGGGTCGTC ((((((....)))..)))	-24.6 kcal/mol	58.2 °C
GAGAGCGGAAACACTCTC (((((.(....).)))))	-28.1 kcal/mol	43 °C
GCTATAGGAAACTGTAGC ((((.((....)).))))	-32.8 kcal/mol	43.5 °C
GATCGATAGATCGATC ((((((....))))))	-18.9 kcal/mol	61.1 °C
GAAGGGGGAAACCCCCTC ((.((((....)))).))	-12.7 kcal/mol	42.4 °C
GTCGCGGGAAACCGCAAC ((.((((....)))).))	-13.3 kcal/mol	44.1 °C
GCGTGGCGAAAGCTTCGC (((..((....))..)))	-23.6 kcal/mol	59.5 °C
GGACGCGAAAGCGTGTCC ((((((....)))..)))	-12.7 kcal/mol	54 °C
GCAAGCGAAAGCTTTTGC ((((((....)))..)))	-12.8 kcal/mol	42.2 °C
GGAAGAGGAAACTCTTCC (((((((....)))))))	-42.1 kcal/mol	58.2 °C
GGGGAAGGAAACCTCCCC (((((.(....).)))))	-43.9 kcal/mol	47.8 °C
GATCAATTATTGATC ((((((...))))))	-29.3 kcal/mol	43.8 °C
GAGACCGAAAGGTAGCTC ((((((....)))..)))	-18.5 kcal/mol	39.6 °C
GCGGTCGAAAGACGCGC ((((((....))).)))	-30.8 kcal/mol	65.6 °C
CGGAAGAAATTCCG (((((....)))))	-25.1 kcal/mol	46.4 °C
GCTACGCGAAAGCTCAGC (((..((....))..)))	-13.1 kcal/mol	37 °C
GCGATCGGAAACGGTTGC ((.(.((....)).).))	-29.6 kcal/mol	44.9 °C
GTTCGAGGAAACTTGGAC ((.(.((....)).).))	-16 kcal/mol	31.2 °C
GGCCACGGAAACGTAGCC (((.(((....))).)))	-28 kcal/mol	50.8 °C
GATCTAGTCGTAGATC ((((((....))))))	-27.9 kcal/mol	44.3 °C
GCTTCCCGAAAGGGCAGC (((.(((....))).)))	-32.5 kcal/mol	53.3 °C

Sequence	folding enthalpy [1]	Tm [2]
GTCACCGAAAGGTAGGAC ((((((....)))..)))	-17.2 kcal/mol	37.4 °C
GTCTCTCGAAAGAGTGAC (((.(((....))).)))	-32.6 kcal/mol	49.7 °C
GTGGTAGGAAACTGCCAC ((((.((....)).))))	-50 kcal/mol	54.1 °C
AAGCAGAAATGCTT (((((....)))))	-16.8 kcal/mol	42.1 °C
GATCTGATGCAGATC ((((((...))))))	-34.5 kcal/mol	48 °C
GCCGGGCGAAAGCATGGC (((..((....))..)))	-26.8 kcal/mol	64.9 °C
GGCATTTCGAAAGAAGCC (((..(((....))))))	-20.2 kcal/mol	34.4 °C
GACTGCGAAAGCAAGGTC ((((((....)))..)))	-15.3 kcal/mol	45.1 °C
GCTGGGCGAAAGCTAAGC (((..((....))..)))	-22.1 kcal/mol	53.9 °C
GCCGACCGAAAGGTGGC (((.(((....))))))	-34 kcal/mol	62 °C
GCTCAGGGAAACCTGGGC ((.((((....)))).))	-39.6 kcal/mol	54.4 °C
GACCTGGGAAACCAGATC ((.((((....)))).))	-22.5 kcal/mol	36.1 °C
GTGTCTGGAAACAGGTAC ((..(((....)))..))	-11.4 kcal/mol	30.1 °C
GCGGGGGCCCGC ((((....))))	-38.8 kcal/mol	56 °C
GATCCCTTCTGGGATC ((((((....))))))	-39.1 kcal/mol	62.5 °C
GCTATTTCGAAAGAAAGC (((..(((....))))))	-12.5 kcal/mol	28.3 °C
CGAGCGGAAACGCATTCG ((((((....)))..)))	-14.8 kcal/mol	33.1 °C
GTAAAAACGAAAGTTTAC (((..(((....))))))	-11.4 kcal/mol	27.8 °C
GGCGTGGGAAACCACACC ((.((((....)))).))	-35.3 kcal/mol	50.5 °C
GATCCTGAGGAGGATC ((((((....))))))	-34 kcal/mol	49.2 °C
GACCACGAAAGTGCGGTC ((((((....)))..)))	-19.3 kcal/mol	43.2 °C
GACGACGCGAAAGCGGTC (((..(((....))))))	-11.5 kcal/mol	47 °C
GCAACCGAAAGGTTTTGC ((((((....)))..)))	-14.4 kcal/mol	39.9 °C

Sequence	folding enthalpy [1]	Tm [2]
GATCGACCCGTCGATC ((((((....))))))	-47.1 kcal/mol	60.1 °C
GATCTGCCTCCAGATC ((((((....))))))	-32.6 kcal/mol	46.3 °C
GTCACGCGAAAGCGCGAC (((.(((....))).)))	-29.6 kcal/mol	58.9 °C
GCAATGTCGAAAGACTGC (((..(((....))))))	-20.3 kcal/mol	44.9 °C
GCATTGCGAAAGCAGAGC ((..(((....)))..))	-18.2 kcal/mol	47.5 °C
GTAAGACGAAAGTCCTAC (((.(((....))).)))	-15.7 kcal/mol	34.7 °C
GTTACCGAAAGGTAAC ((((((....))))))	-34.6 kcal/mol	66.4 °C
GTTCAAGCGAAAGCTAAC (((..(((....))))))	-11.4 kcal/mol	24.9 °C
GATCCAACGGTGGATC ((((((....))))))	-43.3 kcal/mol	49 °C
GTCCACGAAAGTGTCGAC ((((((....)))..)))	-14 kcal/mol	33.8 °C
GAGCCCCCGAAAGGGCTC (((..(((....))))))	-32.3 kcal/mol	65.4 °C
GTGGTCCCGAAAGGGCAC (((..(((....))))))	-14.8 kcal/mol	42.5 °C
GGGAACGAAAGTTGACCC ((((((....)))..)))	-20.9 kcal/mol	37.8 °C
GGCAACGAAAGTTTGCC ((((((....))).)))	-45.8 kcal/mol	56.4 °C
GATCCCGACTGGGATC ((((((....))))))	-38.5 kcal/mol	65.8 °C
GTAACCGAAAGGTTGTAC ((((((....)))..)))	-10.4 kcal/mol	33.4 °C
GCGGTTGGAAACAGTCGC (((..((....))..)))	-25.3 kcal/mol	44.2 °C
GCACGCACGAAAGTGTGC (((..(((....))))))	-23.2 kcal/mol	52.6 °C
GGTCGCGAAAGCGAACC ((((((....))).)))	-15.2 kcal/mol	67.3 °C
GCGATCGAAAGATATCGC ((((((....)))..)))	-29.2 kcal/mol	47 °C
GCCTACGGAAACGTAGAC (.(((((....))))).)	-18.1 kcal/mol	41.8 °C
CGTGACGGAAACGTTACG (((.(((....))).)))	-29.3 kcal/mol	52.2 °C
GCCTCCGAAAGGACAGGC ((((((....)))..)))	-36.5 kcal/mol	49.8 °C
